High-throughput results (PubChem)
In the library only some 1.9% were active in any assay of this set; here they are far more common.
M4 PAM – CHRM4 positive allosteric modulation | CHO-K1 hM4/Gqi5, Fluo-8 calcium fluorescence, ACh EC20; 0% = ACh EC20, 100% = maximal ACh | activation, % at 3 µM | AID 624126 | 360,000 tested, 0.4% active;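 active means activation above its plate's cutoff, the mean activation of sample wells plus 3 SD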
CHRM4 antagonist – blocks acetylcholine activation of human M4 receptor. P08173. CHO-hM4 cells, ACh EC80, Fluo-8 calcium fluorescence. inhibition, % at 3 µM. 360,000 tested, 0.73% active. AID 624125;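 active means inhibition above its plate's cutoff, the mean inhibition of sample wells plus 3 SD, cut at about 27% in these data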;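 further: 0% = acetylcholine EC80 with DMSO and 100% = DMSO without agonist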
M4 ag – CHRM4 agonism in calcium assay | AID 624127 | P08173 | CHO-K1 hM4/Gqi5, Fluo-8 calcium fluorescence; vehicle 0%, full acetylcholine response 100% | activation, % at 3 µM | 360,000 tested, 0.14% active;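 active means activation above the run mean over all test wells plus 3 SD, cut at about 32% in these data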;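 further: peak over basal fluorescence ratio per well then scaled between controls; 0% = DMSO wells and 100% = acetylcholine at EC100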
CHRM5 PAM – positive allosteric modulators of human muscarinic M5 receptor; activation, % at 3 µM; CHO-K1 hM5, Fluo-8 calcium, ACh EC20 PAM; 0% = ACh EC20, 100% = ACh EC100; 360,000 tested, 0.3% active; P08912;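 active means activation above the run cutoff, the mean activation of all test compounds plus 3 SD, cut at about 18% in these data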
Target sequence (P08912 whole entry, looked up): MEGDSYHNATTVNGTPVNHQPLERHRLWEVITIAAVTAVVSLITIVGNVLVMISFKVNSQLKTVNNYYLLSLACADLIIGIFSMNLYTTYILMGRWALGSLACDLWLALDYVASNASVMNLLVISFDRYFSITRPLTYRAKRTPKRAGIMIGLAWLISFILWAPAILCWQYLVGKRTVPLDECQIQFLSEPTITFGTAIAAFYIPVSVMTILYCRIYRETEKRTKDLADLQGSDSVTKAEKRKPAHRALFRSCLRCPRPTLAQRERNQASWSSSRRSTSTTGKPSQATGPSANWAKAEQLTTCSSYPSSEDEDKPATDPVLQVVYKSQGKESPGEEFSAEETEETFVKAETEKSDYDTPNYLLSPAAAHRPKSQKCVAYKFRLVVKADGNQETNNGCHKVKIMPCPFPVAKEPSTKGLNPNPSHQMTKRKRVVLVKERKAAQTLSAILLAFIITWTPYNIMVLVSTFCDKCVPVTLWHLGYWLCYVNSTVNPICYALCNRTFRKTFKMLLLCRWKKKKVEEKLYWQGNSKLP
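Assay system: CHO-K1 hM5 cells. Also added: acetylcholine at EC20 concentration, added after compound. Dosing: 3 µM, single dose. Times: compound preincubation 140 s before EC20 acetylcholine addition. Signal: Fluo-8 calcium fluorescence. Measure: % activation relative to EC20 and EC100 ACh responses. Repeats: singlicate, one well per test compound.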
M5 ag – agonists of human muscarinic M5 receptor (CHRM5) | CHO-K1 hM5 cells, Fluo-8 calcium fluorescence; 0% DMSO wells, 100% maximal acetylcholine response | activation, % at 3 µM | 360,000 tested, 0.19% active;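 active means activation above the run's mean over test compounds plus 3 SD, cut at about 23% in these data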;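 further: signal is peak over basal fluorescence ratio across the kinetic read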
M5 antag – CHRM5 antagonism in calcium assay; 360,000 tested, 0.59% active; CHO-hM5 cells, Fluo-8 calcium fluorescence, ACh EC80; inhibition, % at 3 µM; P08912;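 active means inhibition above a per-plate cutoff, the mean of that plate's test compounds plus 3 SD, cut at about 27% in these data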;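 further: 0% = acetylcholine EC80 with DMSO and 100% = DMSO without agonist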
* = called active by the depositor.

SMILES	M4 PAM	CHRM4 antagonist	M4 ag	CHRM5 PAM	M5 ag	M5 antag
COc1ccc(CCn2c(=O)[nH]c3cc(C(=O)NCCCN4CCOCC4)ccc3c2=O)cc1OC	-1	-7	1	2	3	6
CC(Oc1ccc2c3c(c(=O)oc2c1)CCC3)C(=O)NCc1cccnc1 (stereo not drawn)	19*	16	2	-4	-4	15
Cc1ccccc1Cn1c(C)c(C(=O)NCc2cccc(Cl)c2)sc1=O	-6	-9	6	-7	1	6
CCOC(=O)N1CCN(C(=O)CSc2nnc(-c3ccccc3OC)o2)CC1	30*	10	0	1	1	-5
O=C(NC(=S)N1CC=CCC1)c1ccccc1	8	-1	1	1	1	0
S=c1[nH]ncn1-c1ccccn1	25*	5	0	6	-3	-4
O=C(NC(c1ccc(F)cc1)c1ccc2ccccc2n1)C1CCN(CCOc2ccc(F)cc2)CC1 (stereo not drawn)	2	-8	8	-6	-2	2
CCOc1cc(-c2nc3n(c(=O)c2C#N)CCS3)ccc1O	-7	9	22	-10	1	11
Cn1c(=O)c2c(ncn2CC(=O)OCC(=O)c2ccc(OC(F)F)cc2OC(F)F)n(C)c1=O	3	-12	1	3	0	-6
O=C(Nc1cccc(NC(=O)c2ccc(-c3ccc(Br)cc3)o2)c1)c1ccco1	-22	32*	12	-19	-1	31*
CC(C)CC1CCCCC1OC(=O)C[N+]1(C)CCCCC1 (stereo not drawn)	-20	87*	1	-16	-11	97*
O=C(NCC1CCN(Cc2ccccc2F)CC1)C1CCCN(c2ncnc3c2nc2n3CCCCC2)C1 (stereo not drawn)	-21	52*	-1	-4	-9	-7
CCCCCCN1N=C(C)C(C(=O)c2ccc(Cl)cc2)C1=O (stereo not drawn)	4	9	0	-3	3	0
CC(C)C[C@H]1CNC(=S)N1CC1CCN(CCC23CC4CC(CC(C4)C2)C3)CC1	-16	67*	3	-19	-3	49*
Cc1ccc(CN2CCNC(=O)C2CC(=O)N(C)C(C2CC2)C2CC2)o1 (stereo not drawn)	11	-6	1	1	-2	-1
CSC1=NSC2=NC(=O)/C(=C/c3coc4ccccc4c3=O)C(=N)N12	-12	18	33*	-19	45*	41*
CCc1ccc(N=Nc2ccc(O)c3[nH]cnc23)cc1	-13	28*	48*	-27	30*	46*
COc1cccc(C2CC(=O)N3CN(c4ccccc4F)CSC3=C2C#N)c1 (stereo not drawn)	-3	4	0	-4	3	3
O=C(C[n+]1cc(-c2ccccc2)n2c1CCCCC2)c1ccc(Cl)cc1	0	-6	0	0	-10	-2
C=CCNc1nc(Nc2ccc(OC)cc2)nc(OC)n1	7	10	-1	18*	-14	-4
CC(=O)Nc1ccc(S(=O)(=O)N(C)CC(=O)OCC(=O)Nc2cccnc2Cl)cc1	43*	27*	1	-1	4	5
COC(=O)[C@H](C)NC(=O)NCCC1=CCCCC1	-5	-4	0	-4	-1	10
N#Cc1ccc(NC(=O)Nc2ccc(Oc3ccc(NC(=O)Nc4ccc(C#N)cc4)cc3)cc2)cc1	-2	2	12	-15	3	12
CCOC(=O)C1=C(C)N(CCO)C(=O)NC1c1ccccc1 (stereo not drawn)	9	-6	0	20*	1	-2
COc1ccc(/C=C/C(=O)N(C)C2CCS(=O)(=O)C2)cc1 (stereo not drawn)	7	4	2	4	3	1
SMILES	M4 PAM	CHRM4 antagonist	M4 ag	CHRM5 PAM	M5 ag	M5 antag
Cc1cc(NC(=O)CSCc2ccc([N+](=O)[O-])cc2)no1	-2	1	1	3	-7	2
Cc1c(C(c2cc3c(cc2Br)OCO3)c2c(C)n(C)n(-c3ccccc3)c2=O)c(=O)n(-c2ccccc2)n1C	-28	44*	-1	0	-3	-5
CC(=O)Nc1cccc(C(=O)N2CCN(Cc3ccccc3)CC2)c1	20*	-1	3	6	3	1
CCCCCOc1ccc(Br)cc1/C(C)=N/NC1=NCCN1	-11	10	2	-15	-10	9
CCOC(=O)N1CCN(CC(=O)N2c3ccccc3CC2C)CC1 (stereo not drawn)	-1	31*	1	1	1	1
CN1CCS/C1=C/C=C1\SC(=S)N(CC(=O)O)C1=O	-9	9	15	-7	31*	5
O=C(O)c1ccc(N/N=C/c2cccc(C(F)(F)F)c2)cc1	-4	6	0	-5	-2	29*
CSC1=NSC2=NC(=O)/C(=C\c3cccs3)C(=N)N12	-1	3	2	0	5	-2
CCN(CC)c1ccc(/C=N/Nc2nn[nH]n2)cc1	0	-5	0	19*	2	-11
CC1Cc2ccccc2N1C(=O)C12CCC(C)(C(=O)C1)C2(C)C (stereo not drawn)	-4	-4	0	-2	2	1
Cc1cccc2c1NC(=O)/C2=C\C(=O)c1cccs1	-9	-5	2	5	13	8
N#C/C(=C\c1coc2ccc(O)cc2c1=O)C(=O)Nc1nc2ccccc2s1	-38	39*	67*	-28	105*	48*
CCOC(=O)Cc1csc(NC(=O)Nc2cccc(Cl)c2)n1	-9	0	17	-18	5	29*
CS(=O)(=O)c1ccc2nc(NC(=O)Nc3cccc(Cl)c3)sc2c1	-6	16	22	-24	9	32*
CC(C(=O)Nc1cccnc1)c1ccc([N+](=O)[O-])cc1 (stereo not drawn)	-4	0	3	1	2	-8
COc1ccc(CCNC(=O)CS(=O)(=O)c2cn(CC(=O)N3CCCC3)c3ccccc23)cc1OC	-2	27*	1	-6	1	-8
Nc1ccc2nc(SCC(=O)Nc3ccc(N4CCOCC4)c(Cl)c3)sc2c1	-11	6	14	-21	5	27*
